Measurements pooled from the literature.
Target: Dual specificity mitogen-activated protein kinase kinase 1 (MAP2K1, Homo sapiens, UniProt Q02750)

Cc1nn(C)cc1-c1nc2c(N3CCN(Cc4ccc(Cl)cc4)CC3)c(Cl)cnc2[nH]1 — remaining binding (binding; competition with immobilised ligand; 1 µM): 100%
Cn1cc(-c2cccc(N3CCc4c(sc5c4CC(C)(C)C5)C3=O)c2CO)cc(Nc2ccncn2)c1=O — inhibition (enzyme activity; inhibitor; 1 µM): 0%
COc1ncccc1-c1cnn2ccc(N3CCN(C(=O)OC(C)C)CC3)nc12 — remaining binding (binding; competition with immobilised ligand; 1 µM): 100%
C#Cc1n[nH]c2c(-c3cn([C@@H](C)c4ccccn4)c(=O)[nH]c3=O)cc(F)cc12 — inhibition (enzyme activity; inhibitor; 0.1 µM): 12%
Cn1cc(-c2cc(F)cc(N3CCn4c(cc5c4CCCC5)C3=O)c2CO)cc(Nc2ccc(N3CCN(C4COC4)CC3)cn2)c1=O — inhibition (enzyme activity; inhibitor; 0.1 µM): 6%
N#CC1(c2ccccn2)CCN(Cc2cc(C(=O)O)c(=O)n3ccccc23)CC1 — remaining binding (cell-free assay; competition with immobilised ligand; 1 µM): 95%
O=c1[nH]c2ccccc2n1C1CCN(Cc2ccc(-c3[nH]c4cc5ncnc5cc4nc3-c3ccccc3)cc2)CC1 — remaining signal (cell-free assay; 0.5 µM): 96.8%
Cn1cncc1[C@](O)(COc1ccc(C#N)cc1-c1ccc(OC(F)(F)F)cc1)c1ccc(C#N)cc1 — remaining binding (cell-free assay; competition with immobilised ligand; 1 µM): 100%
CC(C)(C)c1cc(C=C(C#N)C#N)cc(Br)c1O — remaining activity (enzyme activity; inhibitor; 0.5 µM): 90.8%
C#Cc1n[nH]c2c(-c3cn([C@@H](C)c4ccccc4)c(=O)[nH]c3=O)cc(F)cc12 — inhibition (enzyme activity; inhibitor; 0.1 µM): 6.6%
Nc1ncc(-c2nc(N3CCOCC3)nc(N3CCOCC3)n2)c(C(F)F)n1 — remaining binding (binding; competition with immobilised ligand; 10 µM): 83%
